Assay results from the RNAGym collection of RNA variant scans (doi:10.1038/nmeth.2970).

B1: NELF-E aptamer (parent)
chain: CCCAACGACUGCCGAGCGAGAUUACGCUUGAGCGCCCCACUGAGGAUGCCCACGGGCGAUUGGGGCACGG

Variants of: B1
Experiment: HiTS-RAP
Conditions: with NELF-E (Drosophila)
Method in brief: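 Kd came from weighted Hill fits to the first binding curve, with intensities normalised to sequencing intensity and averaged per sequence, keeping only fits whose variance was below 1,000,000. That curve was imaged on an Illumina GAIIx flowcell, where sequenced aptamer DNA templates with a T7 promoter and ter site had been transcribed in situ by T7 RNA polymerase and halted by GST-Tus (30 minutes, 37°C). Before each image, clusters equilibrated for 30 minutes at room temperature with NELF-E-mOrange at 0.064 to 1000 nM in HEPES binding buffer.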

| Variant | Kd [nM] |
| --- | --- |
| U29G G30C | 5.14 |
| U29G G30U | 5.81 |
| U29G G32A | 5.37 |
| U29G G34A | 7.56 |
| U29G G34U | 5.71 |
| U29G G42A | 24.6 |
| U29G G42U | 10.4 |
| U29G G44A | 94.7 |
| U29G G44U | 8.78 |
| U29G G45A | 74.1 |
| U29G G45U | 5.6 |
| U29G G48A | 11.3 |
| U29G G48U | 6.22 |
| U29G G54A | 13.1 |
| U29G G54U | 6.72 |
| U29G G55A | 7.74 |
| U29G G55C | 5.81 |
| U29G G55U | 6.64 |
| U29G G56A | 5.64 |
| U29G G56U | 5.44 |
| U29G G58U | 8.12 |
| U29G G62A | 18.7 |
| U29G G62U | 8.12 |
| U29G G63A | 11.4 |

| Variant | Kd [nM] |
| --- | --- |
| U29G G63U | 12.4 |
| U29G G64A | 7.34 |
| U29G G64C | 5.11 |
| U29G G64U | 6.21 |
| U29G G65A | 4.59 |
| U29G G65U | 6.57 |
| U29G U41A | 78.7 |
| U29G U41C | 67.5 |
| U29G U41G | 5.31 |
| U29G U47A | 11.1 |
| U29G U47G | 6.21 |
| U29G U60A | 13.2 |
| U29G U60C | 11.4 |
| U29G U61A | 28.1 |
| U29G U61C | 59.2 |
| U29G U61G | 14.4 |
| G30A | 4.41 |
| G30A A31G | 5.33 |
| G30A U41G | 5.12 |
| G30C | 6.15 |
| G30U | 5.41 |
| G30U A31G | 6.4 |
| A31C | 4.61 |
| A31G | 6.92 |

| Variant | Kd [nM] |
| --- | --- |
| A31G A39G | 14.3 |
| A31G A43G | 11.3 |
| A31G A52U | 21.5 |
| A31G A67U | 10.7 |
| A31G C51U | 7.88 |
| A31G G32A | 5.29 |
| A31G G32U | 4.81 |
| A31G G54A | 18.4 |
| A31G G55A | 9.56 |
| A31G G64A | 10.8 |
| A31G G65A | 9.82 |
| A31G U41G | 6.51 |
| A31U | 5.92 |
| A31U A39U | 38.1 |
| A31U C53U | 3.69 |
| A31U U41G | 7.78 |
| G32A | 4.35 |
| G32A U41G | 5.08 |
| G32C | 4.57 |
| G32U | 5.38 |
| C33A | 4.67 |
| C33G | 5.4 |
| C33G G34U | 5.51 |
| C33G U41G | 7.38 |

| Variant | Kd [nM] |
| --- | --- |
| C33U | 4.92 |
| C33U A39U | 26.9 |
| C33U G54A | 6.14 |
| G34A | 6.53 |
| G34A A52U | 20.7 |
| G34A A67U | 16.8 |
| G34A U41G | 7.5 |
| G34C | 9.79 |
| G34C C35G | 3.76 |
| G34U | 5.56 |
| G34U C35G | 4.52 |
| C35A | 6.56 |
| C35G | 6.51 |
| C35U | 13 |
| C36A | 8.24 |
| C36A G64A | 14.3 |
| C36G | 6 |
| C36U | 6.29 |
| C37A | 13.7 |
| C37A U41G | 15.9 |
| C37G | 5.85 |
| C37U | 11.1 |
| C37U U41G | 16.1 |
| C38A | 31.4 |

| Variant | Kd [nM] |
| --- | --- |
| C38G | 5.24 |
| C38U | 7.54 |
| C38U A39G | 6.36 |
| C38U U41G | 7.77 |
| A39C | 20.5 |
| A39G | 8.97 |
| A39G C57U | 9.77 |
| A39G G54A | 23.3 |
| A39G G63A | 87.1 |
| A39G U41G | 6.74 |
| A39G U61C | 8.88 |
| A39U | 23.5 |
| A39U A52G | 15.5 |
| A39U A67G | 27.3 |
| A39U A67U | 55 |
| A39U C40G | 5.95 |
| A39U C66U | 21.2 |
| A39U G48A | 49 |
| A39U G54A | 39.3 |
| A39U U41A | 109 |
| A39U U41G | 30.7 |
| A39U U61A | 17.4 |
| C40A | 71.3 |
| C40G | 5.55 |

| Variant | Kd [nM] |
| --- | --- |
| C40U | 56.6 |
| C40U U41G | 7.61 |
| U41A | 73.7 |
| U41A A52U | 81 |
| U41A A67U | 59.4 |
| U41A C66U | 85.7 |
| U41A G62A | 102 |
| U41C | 68.9 |
| U41C G54A | 103 |
| U41G | 5.16 |
| U41G A43G | 8.31 |
| U41G A43U | 26.3 |
| U41G A46G | 26.2 |
| U41G A46U | 62.9 |
| U41G A52G | 4.52 |
| U41G A52U | 16.4 |
| U41G A59G | 35.1 |
| U41G A59U | 31.7 |
| U41G A67G | 6.35 |
| U41G A67U | 7 |
| U41G C49U | 28 |
| U41G C50U | 13.8 |
| U41G C51U | 7.25 |
| U41G C53U | 3.62 |

| Variant | Kd [nM] |
| --- | --- |
| U41G C57U | 6.91 |
| U41G C66U | 4.15 |
| U41G G42A | 23.5 |
| U41G G42U | 5.09 |
| U41G G45A | 53.9 |
| U41G G45U | 5.07 |
| U41G G48A | 7.62 |
| U41G G54A | 18.1 |
| U41G G55A | 7.84 |
| U41G G55C | 6.95 |
| U41G G55U | 7.2 |
| U41G G56A | 5.81 |
| U41G G56U | 5.56 |
| U41G G62A | 19.9 |
| U41G G63A | 16.8 |
| U41G G63U | 11.8 |
| U41G G64A | 6.38 |
| U41G G64C | 7.1 |
| U41G G64U | 5.28 |
| U41G G65A | 6.9 |
| U41G G65U | 6 |
| U41G U47G | 7.59 |
| U41G U60C | 9.67 |
